Assay outcomes (PubChem)
Only some compounds are listed: those with a hit (about 9.3% of all), similar ones and a draw of the others.
E coli WT exp – blocks growth of wild type E. coli BW25113. OD600 absorbance. growth inhibition, % at 100 µM. actives 0.15% (n = 98,000). AID 710;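 active = growth inhibition above about 50% at one test dose, limit read from the data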;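 also: growth measured after 20 h incubation at 37 °C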
tolC growth inh – growth inhibitors of E. coli BW25113 tolC mutant; OD615; growth inhibition, % at 10 µM (by protocol); actives 2.2% (n = 65,000); AID 573;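 active = growth inhibition at or above a cutoff equal to the mean over every tested compound plus 3 SD, cut at about 60% in these data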;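 also: growth measured after 20 h incubation at 37 °C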
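signal = optical density read at 615 nm | test system = E. coli ΔtolC::kan strain BW25113 | timing = 20 h compound exposure of bacteria at 37 °C | buffer or medium = LB medium plus 50 µg/mL kanamycin | compound dosing = 10 µM final, single dose | evaluation = % inhibition of E. coli growth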
D1 mod – allosteric modulators of human D1 dopamine receptor; B-score at 10 µM; P21728; AID 641; actives 5.9% (n = 58,000); HEK293 D1, CRE-luciferase, dopamine EC30 potentiation; actives deviate in either direction;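 active = luminescence count or its row- and column-corrected plate score outside the 99.7% band of the plate's sample wells, on either side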
Target sequence (P21728 whole entry, looked up): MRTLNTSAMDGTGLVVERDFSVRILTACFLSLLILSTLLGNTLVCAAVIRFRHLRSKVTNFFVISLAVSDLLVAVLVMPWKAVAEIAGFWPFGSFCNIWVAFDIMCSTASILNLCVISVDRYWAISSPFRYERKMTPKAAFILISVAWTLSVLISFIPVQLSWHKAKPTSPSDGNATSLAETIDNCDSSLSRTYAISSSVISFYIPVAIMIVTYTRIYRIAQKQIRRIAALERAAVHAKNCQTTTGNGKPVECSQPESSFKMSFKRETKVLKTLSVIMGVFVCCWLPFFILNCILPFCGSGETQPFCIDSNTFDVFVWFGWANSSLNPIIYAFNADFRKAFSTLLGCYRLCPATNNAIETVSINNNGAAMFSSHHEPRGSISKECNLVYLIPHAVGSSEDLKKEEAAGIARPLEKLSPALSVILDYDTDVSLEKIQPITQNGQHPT
PostGolgi yeast – growth inhibition of a yeast mutant, post-Golgi transport screen; post-Golgi transport phenotypic cell assay; inhibition, % at 10 µM; actives 0.9% (n = 98,000); AID 739;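 also: yeast cells grown in 1536-well plates; yeast grown about 18 h at 30C before absorbance read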
hDAT+cocaine – human DAT dopamine uptake with cocaine, either direction; Q01959; actives 1.3% (n = 110,000); LLC-PK1 hDAT cells, [14C]-dopamine uptake with cocaine IC80; actives deviate in either direction; B-score at 10 µM;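 active = Z score or B-score, a plate-position-corrected score, falls beyond the plate's 99.7% confidence bounds, in either direction; inactive = both scores lie inside the 99.7% bounds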;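 also: scored against the spread of the other compound wells on the same plate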
PostGolgi ctrl – inhibits growth of the yeast control strain. inhibition, % at 10 µM. AID 738. efflux-deficient yeast background strain, growth absorbance A615, 16 h. actives 5% (n = 98,000)
* = called active by the depositor; . = no result shown. Rule as the data show it, unless noted: active = inhibition above about 30%; inactive = the rest.

SMILES	E coli WT exp	tolC growth inh	D1 mod	PostGolgi yeast	hDAT+cocaine	PostGolgi ctrl
CCCCn1c(/N=C/c2cc(OC)ccc2O)nc2ccccc21	24	24	-0.81	14	2.7*	3
Nc1nc(Nc2ccc(Cl)cc2)nc2ccccc12	93*	.	.	1	0.7	11
CCCCC(=O)Nc1cc(C(=O)NCCc2ccccc2)ccc1Cl	-1	.	.	2	0.66	3
COC(=O)c1cccc(NC(=O)CN2CCN(c3ccc(OC)cc3)CC2)c1	-6	-1	-0.32	-3	-0.27	3
Cc1ccc(-n2nnnc2-c2cnc3ccc(Cl)cc3c2-c2ccccc2)cc1	-5	.	.	1	0.049	29
CC(C)(C)OC(=O)N1CCC[C@H]1c1nnc(SCc2c(Cl)cccc2Cl)o1	5	79*	.	-2	0.58	14
CSCC[C@H](NC(=O)C1CCN(S(=O)(=O)c2ccc(C)cc2)CC1)C(=O)NCc1ccco1	5	-8	-0.034	-1	-1.2	31*
Cc1cccc(NS(=O)(=O)c2ccc3c(c2)OCCO3)c1	9	.	.	16	-0.32	-1
Cc1nn(C)cc1C1C2=C(CC(C)(C)CC2=O)OC2=C1C(=O)CC(C)(C)C2	-11	-3	-0.011	-2	-0.072	-15
COc1ccc(C(=O)Nc2ccc(S(=O)(=O)N3CCCCC3)cc2)cc1	-14	.	.	4	-0.49	11
CCOC(=O)c1cccc(NC(=O)c2cc3sccc3n2C)c1	-11	73*	-0.79	-2	1.4	18
CCCCN(CC)C(=O)Cc1c(C(=O)O)[nH]c2ccc(Cl)cc12	-9	40	0.15	3	-0.41	32*
O=C1C=C(c2ccc3c(c2)OCO3)CCC1	.	.	.	.	0.8	.
CCOC(=O)N1CCN(C(=O)c2ccc(CN(c3ccccc3)S(C)(=O)=O)cc2)CC1	-1	0	0.24	-10	0.093	16
CSc1nc2ccc(S(=O)(=O)NC3CCCCC3)cc2s1	-2	16	-0.65	0	.	71*
Cc1ccc(NC(=O)CSc2nnc(-c3ccncc3)n2N)cc1C	-2	-12	0.89	12	0.56	6
CC(C)Oc1ccc(CNC(=S)N/N=C/c2ccc([N+](=O)[O-])cc2)cc1	-5	.	.	25	1	22
COc1ccccc1CNC(=O)C1CC2Cn3c(nc4cc(Cl)c(Cl)cc43)C2N1C (stereo not drawn)	.	.	.	.	1.9	.
COc1ccccc1NS(=O)(=O)c1cc([N+](=O)[O-])ccc1N/N=C/c1c[nH]c2ccccc12	-23	.	.	3	-0.059	31*
CC(=O)n1cc([C@@H]2C=C(C(=O)NCc3ccccc3)O[C@H](OCc3ccc(CO)cc3)C2)c2ccccc21	.	.	.	.	2.2*	.
COc1ccc(NC(=O)CN(c2ccc(C)cc2)S(C)(=O)=O)c(OC)c1	0	4	-0.7	5	-0.38	7
CN(C)C(=O)N1CCN(C(=O)N2CCOCC2)CC1	.	.	.	.	-0.64	.
CC(=O)c1ccc(-c2cc([C@H]3[C@H]4C=CC[C@@H](C)[C@@H]4C(=O)N3Cc3ccccc3)ccc2F)cc1	.	.	.	.	-0.09	.
Cn1c(C(=O)N2CCN(c3cccc(C(F)(F)F)c3)CC2)cc2sccc21	-29	71*	0.11	4	0.16	48*
Cc1c(-c2ccccc2)sc(N)c1C(=O)N1CCOCC1	6	-15	0.038	18	-0.26	9
SMILES	E coli WT exp	tolC growth inh	D1 mod	PostGolgi yeast	hDAT+cocaine	PostGolgi ctrl
Cc1cc(Cl)ccc1NC(=O)CSc1nnc(Cc2cccs2)n1Cc1ccco1	-7	75*	-0.09	0	0.5	25
C/C(=N\NC(=O)c1cccc(S(=O)(=O)Nc2ccccc2Cl)c1)c1ccc(-n2ccnc2)cc1	-7	.	.	-3	-0.09	4
COc1ccc(N2CCN(C(c3ccccc3OC)c3nnnn3C3CCCC3)CC2)cc1 (stereo not drawn)	-9	9	-0.52	3	-0.34	3
C=CCN1C(=O)C2(/C(=C(\O)c3ccc4c(c3)OCCO4)C(=O)C(=O)N2CCCOC)c2ccccc21 (stereo not drawn)	0	-27	-1.7	-10	-1.7	41*
CCCOc1ccc(/C(O)=C2/C(=O)C(=O)N(CCN(C)C)C2c2ccncc2)cc1 (stereo not drawn)	.	3	-2.9	.	0.16	.
CN(C)/C=N/c1c(C#N)cnn1-c1ccccc1	1	-6	0.32	-5	0.034	0
CN(Cc1ccccc1)Cc1nc2c(c(=O)n(C)c(=O)n2C)n1Cc1ccccc1Cl	-9	5	0.57	1	-0.0086	40*
O=[N+]([O-])/C=C/c1cn(Cc2ccc(F)cc2)c2ccccc12	-3	.	.	36*	0.18	80*
c1ccc(Nc2nc(N3CCCC3)nc(N3CCCC3)n2)cc1	-2	.	.	8	0.04	70*
CCC1CC2CC(NC(C)=O)C1C2 (stereo not drawn)	-1	.	.	0	0.33	33*
COc1ccc(C2=NOC3(CC(=O)N(c4ccc5ccccc5c4)C3=O)C2)c(OC)c1 (stereo not drawn)	-13	.	.	0	0.35	15
Cc1cccc(N2CCN(CC(=O)Nc3ccccc3[N+](=O)[O-])CC2)c1C	-11	.	.	-1	0.19	32*
COc1ccc(-c2nc(N)nc(C)c2Oc2ccccc2Br)c(O)c1	5	35	0.021	56*	-0.19	79*
Cn1c(=O)[nH]c(=O)c2c1nc(N1CCOCC1)n2CCSc1ncccn1	.	-26	-0.012	.	.	.
O=C(NCCN1CCOCC1)c1ccc2c(c1)N(Cc1ccccc1)CCS2	13	18	-0.57	6	-0.036	-3
CCOC(=O)Cc1csc(NC(=O)C2CCCN(S(=O)(=O)c3cnc[nH]3)C2)n1 (stereo not drawn)	6	2	-0.1	-8	1.7	14
O=C(O)C1C2C=CC(C2)C1C(=O)OC1CC2CCC1C2 (stereo not drawn)	-10	-7	-4.9*	0	0.015	-3
O=C(NNC(=O)c1ccccc1Br)c1ccc(SCC2CCCO2)c([N+](=O)[O-])c1 (stereo not drawn)	-2	.	.	-4	-0.38	17
COc1ccc(S(=O)(=O)N2CCCC(C(=O)Nc3cccc(C(C)=O)c3)C2)cc1 (stereo not drawn)	-9	39	-1.2	9	1.9*	-2
O=C(CSc1nc2ccccc2o1)Nc1cc(C(F)(F)F)ccc1N1CCOCC1	-2	.	.	-7	-0.061	34*
CC(O)[C@H]1CNC(=O)C(=O)N1CCCCC1CCCCC1 (stereo partly drawn)	.	.	.	.	0.44	.
Cc1ccc(C2NC(=O)Cc3ccccc32)cc1 (stereo not drawn)	-3	.	.	0	0.16	-3
COCCNC(=O)COc1cccc(Oc2ccccc2)c1	3	6	-1.6	12	0.12	31*
CCC(C(=O)c1ccc(O)cc1)c1ccccc1 (stereo not drawn)	14	22	-0.007	1	-1.4	36*
COc1cccc(NC(=O)c2ccccc2-c2nc(-c3cccc(C)c3)no2)c1	-25	38	0.83	-3	-0.6	34*
O=C(CSc1nccn1-c1ccccc1)Nc1ccc2c(c1)OCO2	6	6	-1.7	0	0.69	13
CCN(CC)CCCNc1cc2n(c(=O)n1)CCc1cc(OC)c(OC)cc1-2	0	-24	0.2	9	0.081	1
Cc1ccccc1Cn1cnc2c([N+](=O)[O-])c(C)c(C)cc21	2	.	.	14	-0.44	40*
